Measurements from ChEMBL document CHEMBL1144907, “Novel sst(4)-selective somatostatin (SRIF) agonists. 3. Analogues amenable to radiolabeling” (J Med Chem, 2003).
Numbered stars: 1 amine (or outer) side, 2 acyl side, 3 side chain; on linkers, the order of the positions; unused ones are H or OH. Bridge positions count the residues as written; N and C are the ends. Square brackets hold non-standard residues; d marks the D form. Peptide text beside a SMILES is read from it. * marks the point of attachment. Tyr(Nα-carbamoyl) = NC(=O)N[C@@H](Cc1ccc(O)cc1)C(=O)*; X3 = C[C@H](c1c[nH]c2ccccc12)[C@@H](N[*:1])C(=O)[*:2]; Trp(βS-Me) = C[C@@H](c1c[nH]c2ccccc12)[C@H](N)C(=O)O

Tests used:
[1] = molecular target: Somatostatin receptor type 3 (Homo sapiens, UniProt P32745); assay: Binding affinity towards human somatostatin receptor type 3 using [125I][Leu8,D-Trp22,Tyr25]SRIF-28 as radioligand.
Summary of the method: (§1)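 Receptor autoradiography on 20-µm cryostat sections of pellets of cells stably expressing the cloned human receptor. Cell hosts: sst1 CHO-K1, sst2 CCL39, sst3 CCL39, sst5 CHO-K1. Sections were incubated with radioligand at 30 000 cpm/100 µL and displaced by unlabeled peptide from 0.1 to 1000 nM. SRIF-28 was run in parallel as control. IC50 was obtained by computer-assisted image quantification against calibrated isotope tissue standards.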

[2] = molecular target: Somatostatin receptor type 2 (Homo sapiens, UniProt P30874); assay: Binding affinity towards human somatostatin receptor type 2 using [125I][Leu8,D-Trp22,Tyr25]SRIF-28 as radioligand.; summary of the method: as §1
[3] = molecular target: Somatostatin receptor type 1 (Homo sapiens, UniProt P30872); assay: Binding affinity towards human somatostatin receptor type 1 using [125I][Leu8,D-Trp22,Tyr25]SRIF-28 as radioligand.; summary of the method: as §1
[4] = molecular target: Somatostatin receptor type 4 (Homo sapiens, UniProt P31391); assay: Binding affinity towards human somatostatin receptor type 4 using [125I][Leu8,D-Trp22,Tyr25]SRIF-28 as radioligand.
[5] = molecular target: Somatostatin receptor type 5 (Homo sapiens, UniProt P35346); assay: Binding affinity towards human somatostatin receptor type 5 using [125I][Leu8,D-Trp22,Tyr25]SRIF-28 as radioligand.; summary of the method: as §1
Sequence of Somatostatin receptor type 5 (P35346 whole entry): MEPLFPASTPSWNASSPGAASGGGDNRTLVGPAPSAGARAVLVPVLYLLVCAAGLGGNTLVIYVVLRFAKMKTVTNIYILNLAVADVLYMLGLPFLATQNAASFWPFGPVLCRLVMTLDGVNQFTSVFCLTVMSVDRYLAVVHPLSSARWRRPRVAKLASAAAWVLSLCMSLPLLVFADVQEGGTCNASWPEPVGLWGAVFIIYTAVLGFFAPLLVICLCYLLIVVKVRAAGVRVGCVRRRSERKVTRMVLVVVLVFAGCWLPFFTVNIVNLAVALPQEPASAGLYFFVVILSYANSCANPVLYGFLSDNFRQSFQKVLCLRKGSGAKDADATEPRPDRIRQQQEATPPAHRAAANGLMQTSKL

Sequence of Somatostatin receptor type 1 (P30872 whole entry): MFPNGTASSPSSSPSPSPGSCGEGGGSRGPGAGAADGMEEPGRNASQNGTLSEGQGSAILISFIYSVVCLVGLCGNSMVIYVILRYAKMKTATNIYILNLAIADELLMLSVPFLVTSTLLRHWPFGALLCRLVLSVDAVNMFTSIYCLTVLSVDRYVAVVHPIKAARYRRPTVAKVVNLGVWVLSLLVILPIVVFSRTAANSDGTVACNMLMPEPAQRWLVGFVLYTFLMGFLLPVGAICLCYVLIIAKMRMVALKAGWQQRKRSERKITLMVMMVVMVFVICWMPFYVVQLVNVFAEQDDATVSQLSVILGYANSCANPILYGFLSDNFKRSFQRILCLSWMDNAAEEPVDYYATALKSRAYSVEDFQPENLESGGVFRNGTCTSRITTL
Sequence of Somatostatin receptor type 2 (P30874 whole entry): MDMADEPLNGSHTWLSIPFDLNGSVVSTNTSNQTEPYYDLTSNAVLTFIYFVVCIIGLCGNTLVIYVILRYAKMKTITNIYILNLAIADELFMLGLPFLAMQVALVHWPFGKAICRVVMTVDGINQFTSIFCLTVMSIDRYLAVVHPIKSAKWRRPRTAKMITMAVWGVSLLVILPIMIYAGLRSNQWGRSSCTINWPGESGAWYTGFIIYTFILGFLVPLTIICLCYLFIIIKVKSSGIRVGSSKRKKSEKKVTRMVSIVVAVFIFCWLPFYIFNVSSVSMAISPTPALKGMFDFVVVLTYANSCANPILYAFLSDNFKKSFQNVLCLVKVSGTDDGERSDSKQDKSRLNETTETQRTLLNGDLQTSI
Sequence of Somatostatin receptor type 3 (P32745 whole entry): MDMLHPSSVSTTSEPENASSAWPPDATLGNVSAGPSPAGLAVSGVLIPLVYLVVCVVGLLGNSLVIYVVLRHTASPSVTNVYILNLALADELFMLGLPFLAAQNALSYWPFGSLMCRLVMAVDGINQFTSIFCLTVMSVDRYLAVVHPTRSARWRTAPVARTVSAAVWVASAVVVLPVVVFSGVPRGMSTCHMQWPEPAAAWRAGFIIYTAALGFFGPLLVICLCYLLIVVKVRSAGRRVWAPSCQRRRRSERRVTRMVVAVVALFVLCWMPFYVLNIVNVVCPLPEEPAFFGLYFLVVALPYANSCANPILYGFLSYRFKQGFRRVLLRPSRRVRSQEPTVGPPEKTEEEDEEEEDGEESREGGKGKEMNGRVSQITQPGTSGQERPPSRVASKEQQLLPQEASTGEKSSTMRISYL
Sequence of Somatostatin receptor type 4 (P31391 whole entry): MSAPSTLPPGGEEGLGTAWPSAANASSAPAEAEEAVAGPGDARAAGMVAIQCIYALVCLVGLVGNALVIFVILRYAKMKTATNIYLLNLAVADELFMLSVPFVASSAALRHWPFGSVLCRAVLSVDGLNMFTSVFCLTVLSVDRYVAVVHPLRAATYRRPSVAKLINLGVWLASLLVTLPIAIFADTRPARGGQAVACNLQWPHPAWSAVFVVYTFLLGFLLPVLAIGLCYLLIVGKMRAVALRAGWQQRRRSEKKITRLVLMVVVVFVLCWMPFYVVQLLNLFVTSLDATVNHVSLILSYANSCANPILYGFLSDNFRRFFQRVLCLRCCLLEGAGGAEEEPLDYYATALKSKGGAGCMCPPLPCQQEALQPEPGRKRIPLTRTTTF

| SMILES | IC50 [1] [nM] | IC50 [2] [nM] | IC50 [3] [nM] | IC50 [4] [nM] | IC50 [5] [nM] |
| --- | --- | --- | --- | --- | --- |
| C[C@@H](O)[C@@H]1NC(=O)[C@H](CCCCN)NC(=O)[C@H](Cc2c[nH]c3ccccc23)NC(=O)[C@H](Cc2ccc(N)cc2)NC(=O)[C@H](Cc2ccccc2)NC(=O)[C@@H](N)CSSC[C@@H](C(=O)O)NC(=O)[C@H](Cc2ccccc2)NC1=O | > 1000 |  |  |  |  |
| C[C@@H](O)[C@@H]1NC(=O)[C@H](CCCCN)NC(=O)[C@H](Cc2c[nH]c3ccccc23)NC(=O)[C@H](Cc2ccc(N)cc2)NC(=O)[C@H](Cc2ccccc2)NC(=O)[C@@H](NC(N)=O)CSSC[C@@H](C(=O)O)NC(=O)[C@H](Cc2ccc(O)cc2)NC1=O |  | > 1000 |  |  |  |
| C[C@@H]1NC(=O)[C@H](Cc2ccccc2)NC(=O)[C@@H](NC(=O)[C@@H](N)Cc2ccc(O)cc2)CSSC[C@@H](C(=O)O)NC(=O)[C@H](Cc2ccccc2)NC(=O)[C@H]([C@@H](C)O)NC(=O)[C@H](CCCCN)NC(=O)[C@H](Cc2c[nH]c3ccccc23)NC1=O |  |  | > 1000 |  |  |
| C[C@@H]1NC(=O)[C@H](Cc2ccccc2)NC(=O)[C@@H](NC(=O)[C@H](Cc2ccc(O)cc2)NC(N)=O)CSSC[C@@H](C(=O)O)NC(=O)[C@H](Cc2ccccc2)NC(=O)[C@H]([C@@H](C)O)NC(=O)[C@H](CCCCN)NC(=O)[C@H](Cc2c[nH]c3ccccc23)NC1=O ({Tyr(Nα-carbamoyl)}-CFAWKTFC-OH; disulfide 1-8) |  |  | > 1000 | 2.4 | > 1000 |
| C[C@@H](O)[C@@H]1NC(=O)[C@H](CCCCN)NC(=O)[C@H](Cc2c[nH]c3ccccc23)NC(=O)[C@H](CCCN)NC(=O)[C@H](Cc2ccccc2)NC(=O)[C@@H](NC(=O)[C@H](Cc2ccc(O)cc2)NC(N)=O)CSSC[C@@H](C(=O)O)NC(=O)[C@H](Cc2ccccc2)NC1=O | > 1000 | 561 | 99 | 2.1 |  |
| C[C@@H](O)[C@@H]1NC(=O)[C@H](CCCCN)NC(=O)[C@H](Cc2c[nH]c3ccccc23)NC(=O)[C@H](Cc2ccccc2)NC(=O)[C@H](Cc2ccccc2)NC(=O)[C@@H](NC(=O)[C@@H](N)Cc2ccc(O)cc2)CSSC[C@@H](C(=O)O)NC(=O)[C@H](Cc2ccccc2)NC1=O (H-YCFFWKTFC-OH; disulfide 2-9) | 57 | 179 | 13 | 1.6 |  |
| COC(=O)[C@H](CCCN=C(N)N)NC(=O)CCCc1c(-c2ccccc2)[nH]c2c(F)cc(F)cc12 |  |  |  | 4.2 |  |
| C[C@@H]1NC(=O)[C@H](Cc2ccccc2)NC(=O)[C@@H](N)CSSC[C@@H](C(=O)O)NC(=O)[C@H](Cc2ccccc2)NC(=O)[C@H]([C@@H](C)O)NC(=O)[C@H](CCCCN)NC(=O)[C@@H](Cc2c[nH]c3ccccc23)NC1=O |  |  | > 1000 |  |  |
| C[C@@H](O)[C@@H]1NC(=O)[C@H](CCCCN)NC(=O)[C@@H](Cc2c[nH]c3ccccc23)NC(=O)[C@H](Cc2ccccc2)NC(=O)[C@H](Cc2ccccc2)NC(=O)[C@@H](N)CSSC[C@@H](C(=O)O)NC(=O)[C@H](Cc2ccc(O)cc2)NC1=O (stereo in doubt) | 8.2 | 15.5 | 10.3 | 0.51 | 4.8 |
| C[C@@H](O)[C@@H]1NC(=O)[C@H](CCCCN)NC(=O)[C@@H](Cc2c[nH]c3ccccc23)NC(=O)[C@H](Cc2ccccc2)NC(=O)[C@H](Cc2ccccc2)NC(=O)[C@@H](N)CSSC[C@@H](C(=O)O)NC(=O)[C@H](Cc2ccccc2)NC1=O (H-CFF[dW]KTFC-OH; disulfide 1-8) | 13 | 41 | 27 | 1.8 | 46 |
| C[C@@H](O)[C@@H]1NC(=O)[C@H](CCCCN)NC(=O)[C@H](Cc2c[nH]c3ccccc23)NC(=O)[C@H](Cc2ccccc2)NC(=O)[C@H](Cc2ccccc2)NC(=O)[C@@H](N)CSSC[C@@H](C(=O)O)NC(=O)[C@H](Cc2ccc(O)cc2)NC1=O (stereo in doubt) | 10 | 43 | 6.5 | 1.3 | 24 |
| C[C@@H](O)[C@@H]1NC(=O)[C@H](CCCCN)NC(=O)[C@H](Cc2c[nH]c3ccccc23)NC(=O)[C@H](Cc2ccccc2)NC(=O)[C@H](Cc2ccccc2)NC(=O)[C@@H](N)CSSC[C@@H](C(=O)O)NC(=O)[C@H](Cc2ccccc2)NC1=O (H-CFFWKTFC-OH; disulfide 1-8) | 13 | 130 | 5.3 | 0.7 | 14 |
| C[C@@H](O)[C@@H]1NC(=O)[C@H](CCCCN)NC(=O)[C@H]([C@@H](C)c2c[nH]c3ccccc23)NC(=O)[C@H](Cc2ccccc2)NC(=O)[C@H](Cc2ccccc2)NC(=O)[C@@H](N)CSSC[C@@H](C(=O)O)NC(=O)[C@H](Cc2ccccc2)NC1=O (H-CFF[Trp(βS-Me)]KTFC-OH; disulfide 1-8) | 330 | 27 | 21 | 1.8 | 221 |
| C[C@@H]1NC(=O)[C@H](Cc2ccccc2)NC(=O)[C@@H](NC(=O)[C@@H](N)Cc2ccc(O)c(I)c2)CSSC[C@@H](C(=O)O)NC(=O)[C@H](Cc2ccccc2)NC(=O)[C@H]([C@@H](C)O)NC(=O)[C@H](CCCCN)NC(=O)[C@H](Cc2c[nH]c3ccccc23)NC1=O | 1020 | > 1000 | > 1000 | 3.5 | > 1000 |
| C[C@@H](O)[C@@H]1NC(=O)[C@H](CCCCN)NC(=O)[C@H](Cc2c[nH]c3ccccc23)NC(=O)[C@H](Cc2ccc(O)cc2)NC(=O)[C@H](Cc2ccccc2)NC(=O)[C@@H](N)CSSC[C@@H](C(=O)O)NC(=O)[C@H](Cc2ccccc2)NC1=O | 22 | 54 | 27 | 1.3 | 63 |
| C[C@@H]1NC(=O)[C@H](Cc2ccccc2)NC(=O)[C@@H](NC(=O)[C@@H](N)Cc2ccc(O)cc2)CSSC[C@@H](C(=O)O)NC(=O)[C@H](Cc2ccccc2)NC(=O)[C@H]([C@@H](C)O)NC(=O)[C@H](CCCCN)NC(=O)[C@@H]([C@@H](C)c2c[nH]c3ccccc23)NC1=O | 381 | 46 | > 1000 | 5.6 |  |
| C[C@@H](O)[C@@H]1NC(=O)[C@H](CCCCN)NC(=O)[C@@H](Cc2c[nH]c3ccccc23)NC(=O)[C@H](Cc2ccc(O)cc2)NC(=O)[C@H](Cc2ccccc2)NC(=O)[C@@H](N)CSSC[C@@H](C(=O)O)NC(=O)[C@H](Cc2ccccc2)NC1=O | 35.7 | 25.7 | 117 | 1.8 | 20.3 |
| CC(O)[C@@H]1NC(=O)[C@H](CCCCN)NC(=O)[C@H](Cc2c[nH]c3ccccc23)NC(=O)[C@H](Cc2ccc(N)cc2)NC(=O)C(Cc2ccccc2)NC(=O)C(NC(N)=O)CSSC[C@@H](C(=O)O)NC(=O)[C@H](Cc2ccccc2)NC1=O (single isomer, unassigned) |  | > 1000 |  | 1.5 | > 1000 |
| C[C@@H](O)[C@@H]1NC(=O)[C@H](CCCCN)NC(=O)[C@H]([C@@H](C)c2c[nH]c3ccccc23)NC(=O)[C@H](Cc2ccccc2)NC(=O)[C@H](Cc2ccccc2)NC(=O)[C@@H](NC(=O)[C@@H](N)Cc2ccc(O)cc2)CSSC[C@@H](C(=O)O)NC(=O)[C@H](Cc2ccccc2)NC1=O (H-YCFF[Trp(βS-Me)]KTFC-OH; disulfide 2-9) | 116 | 48 | 88 | 0.9 |  |
| C[C@@H](O)[C@@H]1NC(=O)[C@H](CCCCN)NC(=O)[C@@H](Cc2c[nH]c3ccccc23)NC(=O)[C@H](Cc2ccc(N)cc2)NC(=O)[C@H](Cc2ccccc2)NC(=O)[C@@H](NC(N)=O)CSSC[C@@H](C(=O)O)NC(=O)[C@H](Cc2ccc(O)cc2)NC1=O |  |  | > 1000 |  |  |
| C[C@@H]1NC(=O)[C@H](Cc2ccccc2)NC(=O)[C@@H](N)CSSC[C@@H](C(=O)O)NC(=O)[C@H](Cc2ccccc2)NC(=O)[C@H]([C@@H](C)O)NC(=O)[C@H](CCCCN)NC(=O)[C@H](Cc2c[nH]c3ccccc23)NC1=O |  |  | > 1000 |  |  |
| C[C@@H](O)[C@@H]1NC(=O)[C@H](CCCCN)NC(=O)[C@@H](Cc2c[nH]c3ccccc23)NC(=O)[C@H](Cc2ccccc2)NC(=O)[C@H](Cc2ccccc2)NC(=O)[C@@H](NC(N)=O)CSSC[C@@H](C(=O)O)NC(=O)[C@H](Cc2ccc(O)cc2)NC1=O (stereo in doubt) | 16 | 52 | 55 | 1 |  |
| C[C@H](c1c[nH]c2ccccc12)[C@H]1NC(=O)[C@H](Cc2ccccc2)NC(=O)[C@H](Cc2ccccc2)NC(=O)[C@@H](N)CSSC[C@@H](C(=O)O)NC(=O)[C@H](Cc2ccccc2)NC(=O)[C@H]([C@@H](C)O)NC(=O)[C@H](CCCCN)NC1=O (H-CFF[X3]KTFC-OH; disulfide 1-8) | 53 | 40 | 49 | 4 | 42 |
| C[C@@H](O)[C@@H]1NC(=O)[C@H](CCCCN)NC(=O)[C@H](Cc2c[nH]c3ccccc23)NC(=O)[C@H](Cc2ccc(N)cc2)NC(=O)[C@H](Cc2ccccc2)NC(=O)[C@@H](NC(=O)[C@H](Cc2ccc(O)c(I)c2)NC(N)=O)CSSC[C@@H](C(=O)O)NC(=O)[C@H](Cc2ccccc2)NC1=O | 325 | > 1000 | > 1000 | 8.8 | 990 |
